≈ marks a conversion by molar mass, not a printed value. Calls of active or inactive are those of the source. No cut-off for these calls is given here. Some results are limits rather than exact numbers.

What is called IC50 is the concentration that inhibits the measured activity by half. Broadly, the inhibition is the relative decrease from the control value, in per cent. The term solubility denotes the concentration that dissolves in the medium under given conditions.

The nature of data set [1]: Cytotoxicity against human MGC803 cells assessed as inhibition of cell proliferation incubated for 72 hrs by MTS assay. In kind it is functional, cell-based. Particulars: MGC-803, 72 h. In a few lines: (§1)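 Cells in RPMI-1640 with 10% heat-inactivated FBS at 37°C, 5% CO2. Seeded at 4000 cells/well in triplicate and attached overnight. Exposed to various concentrations for 72 h. MTS added for a further 4 h; absorbance at 490 nm. IC50 = concentration for 50% growth inhibition, as mean ± SEM of three independent tests.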
On the technique in general: Tetrazolium dyes change colour on reduction, which living cells bring about.

Data set [2] can be described thus: Cytotoxicity against human SGC7901 cells assessed as inhibition of cell proliferation at 10 uM incubated for 72 hrs by MTS assay. In kind it is functional. Particulars: SGC-7901, 72 h. In a few lines:
(§2)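 Single-concentration MTS screen at 10 μM. Cells in RPMI-1640 with 10% FBS, seeded at 4000 cells/well in triplicate, attached overnight, then exposed for 72 h at 37°C, 5% CO2. MTS for 4 h; absorbance 490 nm. Reported as % inhibition.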

Data set [3] can be described thus: Solubility of compound in water.
The test system of data set [4] is SGC-7901. The data set can be described thus: Induction of apoptosis in human SGC7901 cells assessed as increase in cleaved PARP incubated for 24 hrs by immunoblotting. The format is functional, cell-based. The method in brief: (§3)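 SGC7901 cells treated 24 h at 2.5, 5 or 10 μM. Lysed on ice for 30 min; 60 µg protein run on 10% SDS-PAGE and transferred to PVDF. Blocked in 5% milk. Primary antibodies (cleaved PARP, pro-caspase-3, Bcl-2) overnight at 4°C, HRP secondary 1:300 for 1 h at room temperature. ECL detection. Three experiments.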
(Immunoblotting shows a protein as a band on a membrane.)

Data set [5] can be described thus: Cytotoxicity against human MGC803 cells assessed as inhibition of cell proliferation at 10 uM incubated for 72 hrs by MTS assay. In kind it is functional. Particulars: MGC-803, 72 h. The method in brief:
as §2

A short description of data set [6]: Cytotoxicity against human SW620 cells assessed as inhibition of cell proliferation incubated for 72 hrs by MTS assay. In kind it is functional, cell-based. Particulars: SW-620, 72 h. In a few lines:
as §1

A short description of data set [7]: Cytotoxicity against human GES-1 cells assessed as inhibition of cell proliferation incubated for 72 hrs by MTS assay. The format is functional, cell-based. Particulars: GES1, 72 h. The method in brief: as §1
Data set [8] relates to SGC-7901. The data set can be described thus: Induction of apoptosis in human SGC7901 cells assessed as necrotic cells and late apoptotic cells incubated for 30 hrs by PI and Annexin V-FITC-based flow cytometric analysis. The format is functional, cell-based. The method in brief: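 SGC7901 cells grown to 80% confluency in 6-well plates, then treated 30 h with 2.5, 5 or 10 μM. DMSO negative control. Cells washed in ice-cold PBS and stained with FITC-Annexin V and PI in binding buffer. Read by flow cytometry: UR = necrotic/late apoptotic, LR = early apoptotic. Three separate experiments.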
(Flow cytometry measures light scatter and fluorescence of single cells or particles in a stream.)

Data set [9] relates to SGC-7901. The data set can be described thus: Induction of apoptosis in human SGC7901 cells assessed as decrease in procaspase-3 fragments at 2.5 to 10 uM incubated for 24 hrs by immunoblotting. In kind it is functional, cell-based. In a few lines: as §3
Data set [10] relates to CT26. The data set can be described thus: Cytotoxicity against mouse CT26 cells at 10 uM assessed as inhibition of cell proliferation incubated for 72 hrs by MTS assay. In kind it is functional. Particulars: CT26, 72 h. In a few lines: as §2
Data set [11] deals with SGC-7901. The experiment in a line: Induction of apoptosis in human SGC7901 cells assessed as decrease in BCL2 expression at 2.5 to 10 uM incubated for 24 hrs by immunoblotting. In kind it is functional, cell-based. The method in brief: as §3
The nature of data set [12]: Cytotoxicity against human SGC7901 cells assessed as inhibition of cell proliferation incubated for 72 hrs by MTS assay. The format is functional, cell-based. Particulars: SGC-7901, 72 h. In a few lines:
as §1

The nature of data set [13]: Cytotoxicity against human SW620 cells assessed as inhibition of cell proliferation at 10 uM incubated for 72 hrs by MTS assay. Particulars: SW-620, 72 h. In kind it is functional. In a few lines:
as §2

Data set [14] concerns CT26. The experiment in a line: Cytotoxicity against mouse CT26 cells assessed as inhibition of cell proliferation incubated for 72 hrs by MTS assay. In kind it is functional, cell-based. Particulars: CT26, 72 h. In a few lines:
as §1

Take `CCN(CC)CCCOc1ccc(/C=C2\CCC/C(=C\c3ccc(OCCCN(CC)CC)c(OC)c3)C2=O)cc1OC`: the IC50 was 1720 nM in data set [1]; 990 nM in [6]; 3450 nM in data set [7]; 1700 nM in [12]; 2060 nM with CT26 [14]. For the same compound, the inhibition at 10 µM in data set [2] came to 78%; in data set [5] it was 80.4%; in the data set with CT26 [10] it was 91.9%; in data set [13], 82.6%. The solubility in [3] amounted to 21.6 µg/mL (≈ 36.5 µM). In addition, the Activity result in the data set on SGC-7901 [4] and in the data set on SGC-7901 [8] was “Dose-dependent effect” in each case. Also, the outcome in the data set with SGC-7901 [9] and with SGC-7901 [11] was Active.

Consider `COc1cc(/C=C/C(=O)/C=C/c2cccc(OC)c2OC)ccc1OCCCN1CCOCC1`, for which the concentration for half-maximal inhibition (IC50) is 2490 nM in [1]; 1020 nM in data set [6]; 2770 nM in data set [7]; 1840 nM in data set [12]; 2380 nM with CT26 [14]. In addition, the inhibition at 10 µM in data set [2] worked out at 73.7%; in [5], 77.6%; with CT26 [10] it was 88.9%; in data set [13] it was 82.1%. Besides, the concentration in solution in [3] (solubility) came to 114 µg/mL (≈ 243 µM). In addition, the outcome in the data set on SGC-7901 [4] and in the data set on SGC-7901 [8] was inactive. In the data set with SGC-7901 [9], the result was Active.

For `COc1cc(/C=C2\CC/C(=C\c3ccc(OCCCN4CCCCC4)c(OC)c3)C2=O)ccc1OCCCN1CCCCC1`, the concentration for half-maximal inhibition (IC50) stood at 680 nM in data set [1]; 390 nM in data set [6]; 670 nM in data set [7]; 440 nM in data set [12]; 180 nM with CT26 [14]. Moreover, the inhibition at 10 µM was 84.2% in data set [2], 86.6% in [5], 91.9% with CT26 [10] and 83.8% in data set [13]. This compound also displayed a solubility in [3] of 4.11 µg/mL (≈ 6.82 µM).

In the case of `COc1cc(/C=C2\CC/C(=C\c3ccc(OCCCn4ccnc4)c(OC)c3)C2=O)ccc1OCCCn1ccnc1`, the IC50 in data set [1] came to 2460 nM; in data set [6], 950 nM; in [7] it was 7090 nM; in data set [12] it was 890 nM; in the data set on CT26 [14], 360 nM. For the same compound, the inhibition at 10 µM in [2] stood at 76.8%; in data set [5], 16.3%; in the data set with CT26 [10], 101%; in [13], 93.5%. In [3], the solubility amounted to 3.63 µg/mL (≈ 6.38 µM).

Turning to `COc1ccccc1/C=C/C(=O)/C=C/c1ccc(OCCCBr)c(OC)c1`, the IC50 in data set [1] came to 6690 nM; in data set [6], 3530 nM; in data set [7], 4110 nM; in data set [12], 2840 nM; in the data set with CT26 [14] it was 6390 nM. Further, the inhibition at 10 µM in data set [2] is 74.8%; in data set [5], 80.1%; in the data set on CT26 [10] it was 77.2%; in data set [13] it was 81.5%.

In the case of `COc1cc(/C=C/C(=O)/C=C/c2ccc(C(C)(C)C)cc2)ccc1OCCCN1CCOCC1`, the IC50 was determined as 2450 nM in data set [1]; 1620 nM in data set [6]; 3030 nM in [7]; 2770 nM in data set [12]; 3260 nM in the data set with CT26 [14]. The inhibition at 10 µM turned out to be 76.2% in data set [2], 84.2% in data set [5], 90.7% in the data set on CT26 [10] and 84.8% in data set [13].

For `COc1cc(/C=C2\CC/C(=C\c3ccc(OCCCN4CCOCC4)c(OC)c3)C2=O)ccc1OCCCN1CCOCC1`, the half-maximal inhibitory concentration (IC50) was 2280 nM in [1]; 1490 nM in data set [6]; above 30000 nM in data set [7]; 1000 nM in [12]; 390 nM with CT26 [14]. The inhibition at 10 µM in data set [2] worked out at 86.1%; in [5] it was 83.9%; in the data set with CT26 [10], 92.5%; in [13] it was 86%.

Regarding `COc1cc(/C=C2\CCC/C(=C\c3ccc(OCCCN4CCCCC4)c(OC)c3)C2=O)ccc1OCCCN1CCCCC1`, the half-inhibitory concentration (IC50) in data set [1] was 2920 nM; in data set [6], 2490 nM; in [7] it was 6350 nM; in data set [12], 2320 nM; with CT26 [14] it was 2420 nM. In addition, the inhibition at 10 µM in [2] was 82.8%; in [5], 76.9%; with CT26 [10] it was 93.2%; in data set [13], 86.9%.

Consider `COc1cc(/C=C2\CCC/C(=C\c3ccc(OCCCn4ccnc4)c(OC)c3)C2=O)ccc1OCCCn1ccnc1`, for which the IC50 was 2210 nM in data set [1]; 2790 nM in [6]; 2870 nM in data set [7]; 3380 nM in [12]; 3590 nM with CT26 [14]. Besides, the inhibition at 10 µM is 85% in data set [2], 88.5% in [5], 90.9% with CT26 [10] and 82.4% in [13].

For the compound `COc1ccc(/C=C2\CCC/C(=C\c3ccc(OCCCN4CCOCC4)c(OC)c3)C2=O)cc1OC`, the IC50 is 8610 nM in data set [1]; 3810 nM in data set [6]; 8170 nM in data set [7]; 2870 nM in [12]; 2990 nM in the data set with CT26 [14]. In addition, the inhibition at 10 µM in data set [2] was found to be 86.4%; in [5], 89.8%; with CT26 [10], 86.5%; in data set [13], 83.6%.

Values taken from ChEMBL document CHEMBL3734694, “Design, synthesis, and anticancer evaluation of long-chain alkoxylated mono-carbonyl analogues of curcumin” (Eur J Med Chem, 2015).
